# High-throughput results (PubChem BioAssay)
# T cruzi repl – T. cruzi replication inhibition; T. cruzi beta-gal in NIH3T3, luminescence, 90 h; inhibition, % (test concentration not listed); hit rate 1.4% among 300,000; AID 1885;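 active = mean inhibition across valid replicates above about 55%, limit read from the data; inconclusive = mean below that limit but half or more replicates reach it; inactive = mean below it, under half of replicates reach it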;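 note: signal also drops with host cell toxicity which is not excluded here; 0% = plate median of DMSO wells and 100% = zero luminescence signal; higher percent means less beta-gal luminescence so fewer parasites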
#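 Incubation – ≥90 h infection period, 3 h prior cell attachment · System – NIH/3T3 fibroblasts plus reporter T. cruzi · Doses – compound pinned at 50 nL/well, DMSO · Read-out basis – percent inhibition of parasite-derived β-gal signal · Signal – luminescent β-galactosidase signal after 60 min lysis · Also added – 5000 T. cruzi trypomastigotes/well · Medium – Low-serum DMEM with 2% FBS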
# SKKanGAS inh – blocks kanamycin growth of S. pyogenes SKKanGAS strain; AID 1662; hit rate 1.3% among 300,000; BacTiter-Glo, 6 h; inhibition, % at 7.5 µM;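 active = mean replicate score, as percent of positive control median, at least 50; inconclusive = mean below 50 but one replicate at or above 50; inactive = mean and every replicate below 50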;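 note: strain carries kanamycin resistance gene driven by streptokinase promoter and grows in 40 µg/ml kanamycin; loss of luminescence reflects streptokinase promoter inhibition or plain growth inhibition; 0% = median of DMSO wells and 100% = positive control at its reference dose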
# Calb FLC – C. albicans growth modulation with fluconazole; C. albicans CaCi-2 + fluconazole, Alamar Blue growth, 48 h; growth inhibition, % (no concentration beside the values); hit rate 0.57% among 300,000;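 active = growth inhibition above about 58% in most replicates, limit read from the data, passing the limit was not always enough; inconclusive = exactly half the replicates above a set limit; inactive = most replicates below a set limit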;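 note: all wells also contain fluconazole at 8 µg/ml as a sub-toxic cotreatment; 0% = median of DMSO wells and 100% = median of geldanamycin control wells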
# Mdm2-MdmX inh – human Mdm2/MdmX binding inhibition | SaOS-2 split-luciferase Mdm2/MdmX complementation, luminescence | inhibition, % at 8 µM | hit rate 3% among 330,000;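 active = inhibition of at least 50% at 8 µM in the primary screen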
# Target sequence (O15151 whole entry, looked up): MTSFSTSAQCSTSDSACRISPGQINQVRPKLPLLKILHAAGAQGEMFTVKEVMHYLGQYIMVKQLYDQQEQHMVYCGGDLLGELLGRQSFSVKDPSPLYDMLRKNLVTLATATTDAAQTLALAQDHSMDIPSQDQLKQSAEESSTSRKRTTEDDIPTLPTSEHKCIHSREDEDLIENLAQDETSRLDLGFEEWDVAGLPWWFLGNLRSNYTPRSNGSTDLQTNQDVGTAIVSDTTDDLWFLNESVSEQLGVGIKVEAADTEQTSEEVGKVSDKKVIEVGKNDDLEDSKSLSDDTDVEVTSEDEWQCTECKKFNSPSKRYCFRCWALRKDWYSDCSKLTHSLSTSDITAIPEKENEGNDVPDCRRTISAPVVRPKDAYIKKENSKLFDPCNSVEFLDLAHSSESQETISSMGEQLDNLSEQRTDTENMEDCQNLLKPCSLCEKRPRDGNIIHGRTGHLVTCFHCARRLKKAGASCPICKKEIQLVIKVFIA
# Target sequence (Q00987 whole entry, looked up): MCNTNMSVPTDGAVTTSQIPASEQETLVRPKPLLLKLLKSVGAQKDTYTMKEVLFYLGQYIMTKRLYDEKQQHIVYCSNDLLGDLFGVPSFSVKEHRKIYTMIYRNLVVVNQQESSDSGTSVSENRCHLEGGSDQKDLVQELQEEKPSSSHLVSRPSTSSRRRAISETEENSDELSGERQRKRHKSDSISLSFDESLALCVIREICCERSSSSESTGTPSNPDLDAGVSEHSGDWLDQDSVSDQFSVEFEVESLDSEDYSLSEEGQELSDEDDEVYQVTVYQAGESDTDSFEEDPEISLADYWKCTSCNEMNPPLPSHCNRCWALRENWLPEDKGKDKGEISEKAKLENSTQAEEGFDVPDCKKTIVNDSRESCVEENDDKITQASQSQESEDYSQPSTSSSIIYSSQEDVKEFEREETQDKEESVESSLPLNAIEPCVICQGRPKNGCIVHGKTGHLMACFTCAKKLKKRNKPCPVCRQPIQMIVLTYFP
# CSC inhib – cancer stem cell inhibition. cancer stem cell-like cells viability, luminescence. inhibition, % at 7.5 µM. hit rate 1.1% among 300,000; in the data active = inhibition above about 75%; inconclusive = no clear call, values can overlap the other calls; tested in HMLE shEcad cells
# Beta apoptosis – beta cell apoptosis inhibition. protection from apoptosis, % (no concentration beside the values). hit rate 0.8% among 300,000. INS-1E cytokine-induced death, ATP luminescence, 48 h; percent of positive-control rescue, neutral wells zero;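 active = Every replicate reaches about 75%, or at least half do and their mean reaches it too, limit read from the data; inconclusive = At least half of replicates reach the limit but their mean does not; inactive = Under half of replicates reach the limit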;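 note: 0% = cytokine-treated negative control wells and 100% = positive control rescue; higher means more ATP so stronger rescue from cytokine killing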
# Mdm2 MdmX conf – confirmation of human Mdm2/MdmX interaction inhibitors | shares compounds with Mdm2-MdmX inh | Mdm2-MdmX binding, luminescent assay | inhibition, % at 8 µM | hit rate 55% among 10,000; in the data active = inhibition above about 40%
# Full FLuc ctr – inhibits full-length luciferase, flagging false Mdm2/MdmX hits; shares compounds with Mdm2-MdmX inh; SaOS-2 full-length luciferase counterscreen, luminescence; inhibition, % at 8 µM; hit rate 77% among 6,200; AID 504607;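 active = mean inhibition at 8 µM reaching about 37%, which flags the compound as non-specific, limit read from the data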;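 note: p53-null SaOS-2 cells with luciferase driven by a doxycycline-inducible promoter; compound on cells about two nights before reading with doxycycline added after day one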
# * = called active by the depositor; ? = inconclusive; nt = no result given; ! = repeats disagree. Most compounds without a hit are left out; they make up all but 5.7% or so of the library.
SMILES,T cruzi repl,SKKanGAS inh,Calb FLC,Mdm2-MdmX inh,CSC inhib,Beta apoptosis,Mdm2 MdmX conf,others
CC(C)(C)c1ccc(OCC(=O)NCCN2CCOCC2)cc1,-2.7,-1.7,-4.3,-4.6,-6.1,-2.2,nt,
OCCNc1ncnc2c1cnn2Cc1ccccc1,-7.0,0.4,2.3,nt,-6.8,-3.2,nt,
COc1cc(-c2nc(-c3ccccc3)c(-c3cccs3)[nH]2)cc(OC)c1OC,61.9*,0.7,1.8,76.0*,78.0*,40.7,40.0*,Full FLuc ctr=100.2*
O=C(CCl)N(CCc1ccccc1)CCc1ccccc1,56.2*,18.8,-12.3,90.6*,nt,3.3,8.3,
Cc1[nH]c2ccc(C(=O)N3CCN(c4cccc(Cl)c4)CC3)cc2c1C,-13.5,27.0,nt,50.6*,64.8,-0.1,56.5*,Full FLuc ctr=55.8*
CCOCCCNC(=O)C1(O)c2cc(Br)ccc2NC(=O)N1c1ccc(OCC)cc1 (stereo not given),4.1,0.3,-4.5,8.9,-11.2,-8.4,nt,
COc1ccc(S(=O)(=O)N2CCCC(C(=O)NC3CC3)C2)cc1Cl (stereo not given),-2.3,1.4,-5.4,-17.1,-8.9,-2.8,nt,
CCOc1ncccc1C(=O)N1CCN(c2cc(Cl)ccc2C)CC1,-38.1,6.7,24.4,61.2*,56.8,5.8,59.4*,Full FLuc ctr=81.2*
O=C(NNC(=O)c1ccccc1Cl)c1cccs1,-4.5,-3.5,-0.3,11.9,-14.7,-7.3,nt,
Cc1ccc(C)c(S(=O)(=O)N2CCN(C(=O)CN3C(=O)NC(C)(C)C3=O)CC2)c1,nt,nt,nt,-1.9,0.0,-5.2,nt,
CCOc1ccc2nc(N3CCCC(C(=O)NCC4CCCO4)C3)sc2c1 (stereo not given),3.2,7.2,-2.6,-20.9,-20.3,4.6,nt,
CCC(C)[C@H](NC(=O)N1CC(=O)Nc2ccccc21)C(=O)N[C@H](C(=O)O)c1ccccc1 (stereo not given in full),-5.7,0.6,-10.4,16.5,-7.5,-14.4,nt,
Cc1ccc(N=Nc2c(N)nn3c(N)c(C#N)c(C)nc23)cc1,46.1,-2.5,31.7,61.4*,-4.4,-0.4,59.1*,Full FLuc ctr=48.5*
O=C(Cc1coc2ccc3ccccc3c12)Nc1nnc(C2CC2)s1,13.6,14.9,3.4,73.9*,-1.9,-2.7,82.7*,Full FLuc ctr=37.9*
CC(C(=O)N1CCc2ccccc21)N1CCc2ccccc2C1 (stereo not given),2.6,-1.1,-10.7,7.5,-0.2,-1.9,nt,
CN1CCN(c2ccccc2NC(=O)c2ccc(-c3ccc(Cl)c(Cl)c3)o2)CC1,39.3,31.2,-3.8,57.7*,89.8*,30.4,22.6,
Cc1coc2c1c(C)cc1oc(=O)c(CC(=O)NCCCN3CCCC3=O)c(C)c12,-2.1,-1.6,2.5,-0.5,-0.8,nt,nt,
O=C(Nc1ccccc1C(F)(F)F)C1CCN(C(=O)c2cccs2)CC1,-3.0,4.7,-5.6,-25.7,-17.3,4.7,nt,
O=C(CSc1n[nH]c(-c2ccccn2)n1)Nc1cccc(Cl)c1,49.2,-7.2,-5.7,59.8*,0.8,0.2,53.2*,Full FLuc ctr=39.8*
C[C@H](NC(=O)c1[nH]cnc1C(=O)Nc1ccc(Cl)cc1)C(=O)OC(C)(C)C,-13.1,23.5,29.9,50.4*,-24.4,0.8,29.8,
O=[N+]([O-])c1ccc(N/N=C/c2cn(-c3ccccc3)nc2-c2ccccc2)cc1,51.6,13.9,-6.9,57.4*,29.4,14.6,39.2,Full FLuc ctr=52.2*
COCCCC1CCN(C(=O)c2cc(COc3cc(C)ccc3C)on2)CC1,16.5,7.6,-16.4,-142.3,34.9,-0.6,nt,
N#C/C(=C/c1ccc(Sc2nc3ccccc3[nH]2)o1)c1cccc(Br)c1,?,5.5,3.5,60.0*,60.0,1.0,12.5,
CCOc1ccc(C)cc1S(=O)(=O)n1cnc2ccccc21,-5.7,10.9,-1.5,51.6*,59.3,nt,60.7*,Full FLuc ctr=44.7*
C(=C1/CCCC2=C1Nc1ncnn1C2c1ccccc1)/c1ccccc1 (stereo not given),73.9*,-6.2,-7.6,75.7*,40.7,-16.6,84.0*,Full FLuc ctr=11.2
SMILES,T cruzi repl,SKKanGAS inh,Calb FLC,Mdm2-MdmX inh,CSC inhib,Beta apoptosis,Mdm2 MdmX conf,others
O=C(Nc1cc(Cl)ccc1-n1cncn1)c1cc(S(=O)(=O)N2CCOCC2)ccc1F,9.4,9.3,-6.0,-8.9,-16.7,-9.5,nt,
COc1cc2oc(=O)cc(-c3cccc(-c4cccc(C)c4)c3)c2c(OC)c1OC,nt,nt,nt,62.1*,nt,nt,18.4,
CCOc1ccc(Nc2ncnc3ccc([N+](=O)[O-])cc23)cc1,58.6*,2.9,0.9,68.7*,7.0,0.3,71.0*,Full FLuc ctr=53.0*
Oc1cccc(C2c3[nH]c4ccccc4c3CCN2Cc2ccc3c(c2)CCO3)c1 (stereo not given),20.4,2.6,8.2,57.8*,63.8,0.2,43.2*,Full FLuc ctr=52.9*
Cc1nnc(NCc2ccccc2)c2ccccc12,26.0,0.4,3.9,-3.4,-4.9,1.5,nt,
CCN(CC)C(=O)[C@H]1C[C@H](CC(=O)NC/C=C(\C)CCC=C(C)C)C(=O)N2CCc3c([nH]c4cc(CCC(=O)N(C)C)ccc34)[C@]12C,nt,nt,nt,67.6*,nt,nt,10.4,
O=C(Nc1ccccc1N1CCOCC1)c1cc(-c2ccco2)nc2ccccc12,-9.2,10.5,-1.2,70.3*,27.7,-1.4,53.2*,Full FLuc ctr=68.5*
CN(C)c1ccc(C(=O)N2CCCC2)cc1,-4.5,3.0,-26.2,1.7,nt,-0.3,nt,
O=C(CN1CCCC1)N/N=C/c1c(O)ccc2ccccc12,33.9,32.4,?,72.0*,35.3,50.9,76.0*,Full FLuc ctr=38.5*
CC(=O)C1=NN(c2ccccc2)C(c2ccc3c(c2)OCO3)N1c1ccc(N2CCOCC2)cc1 (stereo not given),24.7,-16.4,-20.0,-40.6,21.0,12.2,nt,
CC(=O)c1ccc(N2CCN(S(=O)(=O)c3c(C(=O)N4CCCC4)c(C)n(C)c3C)CC2)cc1,-0.4,-0.1,2.2,17.0,-8.0,-9.5,nt,
COc1ccccc1OCC(=O)N/N=C/c1c(O)ccc2ccccc12,-6.8,32.4,-13.2,81.7*,47.9,2.0,78.5*,Full FLuc ctr=27.8
COc1cc2c(cc1OC)C(C)N(C(=O)c1c(C)noc1C)CC2 (stereo not given),2.0,-1.5,22.3,19.5,9.4,-2.6,nt,
Cc1cc(C(=O)COC(=O)C2=NNC(=O)CC2)c(C)n1-c1ccccc1,4.0,2.0,-14.0,22.9,nt,nt,nt,
Cc1ccc(C)c(NC(=S)NC(NC(=O)Cc2cccc3ccccc23)C(Cl)(Cl)Cl)c1 (stereo not given),37.5,27.6,-4.5,99.3*,?,76.3*,98.6*,Full FLuc ctr=2.1
O=C(COC(=O)c1ccccn1)NCc1cccs1,-6.8,-8.0,3.9,-11.7,-3.6,-3.1,nt,
COc1ccccc1-c1sc2cc3c(cc2c1-c1ccc(O)cc1)OCO3,nt,nt,nt,16.1,nt,-9.3,nt,
